How the values were obtained:
Botrytis cinerea = test: Fungicidal activity against Botryotinia fuckeliana at 50 ug/ml by growth inhibition method; type: functional; conditions: read-out: GI
In short: (§1)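 Mycelial growth inhibition on potato dextrose agar. The panel covered Alternaria solani, Botrytis cinerea, Cercospora arachidicola, C. beticola, Colletotrichum lagenarium, Fusarium oxysporum, Gibberella zeae, Puccinia triticina, Phytophthora infestans, Physalospora piricola, Pellicularia sasakii and Rhizoctonia solani.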

Tobacco mosaic virus [1] = test: In vitro antiviral activity against Tobacco mosaic virus (TMV) infected tobacco leaves at 200 ug/ml; type: functional
Nicotiana tabacum [2] = test: Phytotoxicity against Nicotiana tabacum (tobacco) plant; type: organism-based; conditions: in vivo
Tobacco mosaic virus [3] = test: In vivo antiviral activity against Tobacco mosaic virus (TMV) infected tobacco leaves assessed as protective effect at 500 ug/ml treated 12 hr before viral inoculation measured at 2-3 days after viral challenge; type: functional
In short: (§2)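 Six-leaf tobacco; compound solution smeared over whole leaves, dried in greenhouse, then after 12 h TMV (5.88 10-2 μg/mL) rubbed onto upper three leaves, with solvent on lower three leaves as control. Local lesions counted 2-3 days post-inoculation, three repetitions. Inhibition (%) = (CK − A)/CK × 100 from mean lesion numbers.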

Phytophthora infestans = test: Fungicidal activity against Phytophthora infestans at 50 ug/ml by growth inhibition method; type: functional; conditions: read-out: GI; in short: as §1
Fusarium graminearum = test: Fungicidal activity against Fusarium graminearum at 50 ug/ml by growth inhibition method; type: functional; conditions: read-out: GI; in short: as §1
Tobacco mosaic virus [4] = test: In vivo antiviral activity against Tobacco mosaic virus (TMV) infected tobacco leaves assessed as inactivation effect at 500 ug/ml co-treated with virus for 30 min before inoculation onto leaves measured at 2-3 days after viral challenge; type: functional
In short: (§3)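 TMV (5.88 10-2 μg/mL) mixed with equal volume of compound solution for 30 min, then rubbed onto upper three leaves of six-leaf tobacco; solvent on lower three leaves as control. Lesions counted 2-3 days later, three repetitions. Inhibition (%) = (CK − A)/CK × 100 from mean lesion counts.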

Colletotrichum lagenaria = test: Fungicidal activity against Colletotrichum lagenaria at 50 ug/ml by growth inhibition method; type: functional; conditions: read-out: GI; in short: as §1
Alternaria solani = test: Fungicidal activity against Alternaria solani at 50 ug/ml by growth inhibition method; type: functional; conditions: read-out: GI; in short: as §1
[5] = tested on: Botryosphaeria berengeriana; test: Fungicidal activity against Botryosphaeria berengeriana at 50 ug/ml by growth inhibition method; type: functional; conditions: read-out: GI; in short: as §1
Thanatephorus cucumeris = test: Fungicidal activity against Thanatephorus cucumeris at 50 ug/ml by growth inhibition method; type: functional; conditions: read-out: GI; in short: as §1
Fusarium oxysporum = test: Fungicidal activity against Fusarium oxysporum at 50 ug/ml by growth inhibition method; type: functional; conditions: read-out: GI; in short: as §1
Tobacco mosaic virus [6] = test: In vitro antiviral activity against Tobacco mosaic virus (TMV) infected tobacco leaves at 500 ug/ml; type: functional
Cercospora beticola = test: Fungicidal activity against Cercospora beticola at 50 ug/ml by growth inhibition method; type: functional; conditions: read-out: GI; in short: as §1
Tobacco mosaic virus [7] = test: In vivo antiviral activity against Tobacco mosaic virus (TMV) infected tobacco leaves assessed as inactivation effect at 100 ug/ml co-treated with virus for 30 min before inoculation onto leaves measured at 2-3 days after viral challenge; type: functional; in short: as §3
Tobacco mosaic virus [8] = test: In vivo antiviral activity against Tobacco mosaic virus (TMV) infected tobacco leaves assessed as curative effect at 500 ug/ml treated after viral inoculation measured at 2-3 days after viral challenge; type: functional
In short: (§4)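 Curative test: whole six-leaf tobacco leaves rubbed with TMV (5.88 10-2 μg/mL), dried in greenhouse, then compound smeared on upper three leaves and solvent on lower three as control. Local lesions scored 2-3 days after inoculation, three repetitions. Inhibition (%) = (CK − A)/CK × 100 on mean lesion numbers.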

Mycosphaerella arachidis = test: Fungicidal activity against Mycosphaerella arachidis at 50 ug/ml by growth inhibition method; type: functional; conditions: read-out: GI; in short: as §1
Tobacco mosaic virus [9] = test: In vivo antiviral activity against Tobacco mosaic virus (TMV) infected tobacco leaves assessed as protective effect at 100 ug/ml treated 12 hr before viral inoculation measured at 2-3 days after viral challenge; type: functional; in short: as §2
Tobacco mosaic virus [10] = test: In vivo antiviral activity against Tobacco mosaic virus (TMV) infected tobacco leaves assessed as curative effect at 100 ug/ml treated after viral inoculation measured at 2-3 days after viral challenge; type: functional; in short: as §4
Nicotiana tabacum [11] = test: Induction of systemic acquired resistance activity in TMV infected-Nicotiana tabacum (tobacco) leaves at 100 ug/ml; type: functional
In short: (§5)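 Tobacco/TMV system used for systemic acquired resistance induction. Inhibition ratio calculated from mean lesion numbers on inoculated leaves relative to corresponding control. Tiadinil and ribavirin run as controls.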

Nicotiana tabacum [12] = test: Induction of systemic acquired resistance activity in TMV infected-Nicotiana tabacum (tobacco) leaves at 50 ug/ml; type: functional; in short: as §5
Puccinia triticina = test: Fungicidal activity against Puccinia triticina at 50 ug/ml by growth inhibition method; type: functional; conditions: read-out: GI; in short: as §1
Rhizoctonia solani = test: Fungicidal activity against Rhizoctonia solani at 50 ug/ml by growth inhibition method; type: functional; conditions: read-out: GI; in short: as §1
Tobacco mosaic virus [13] = test: In vitro antiviral activity against Tobacco mosaic virus (TMV) infected tobacco leaves at 100 ug/ml; type: functional

SMILES | Activity (Nicotiana tabacum [2]) | Activity (Tobacco mosaic virus [3]) [%] | inhibition of growth at 50 µg/mL (Phytophthora infestans) [%] | inhibition of growth at 50 µg/mL (Fusarium graminearum) [%] | Activity (Tobacco mosaic virus [4]) [%] | inhibition of growth at 50 µg/mL (Colletotrichum lagenaria) [%] | inhibition of growth at 50 µg/mL (Alternaria solani) [%] | inhibition of growth at 50 µg/mL [5] [%] | inhibition of growth at 50 µg/mL (Thanatephorus cucumeris) [%] | inhibition at 500 µg/mL (Tobacco mosaic virus [6]) [%] | inhibition of growth at 50 µg/mL (Cercospora beticola) [%] | Activity (Tobacco mosaic virus [7]) [%] | Activity (Tobacco mosaic virus [8]) [%] | inhibition of growth at 50 µg/mL (Mycosphaerella arachidis) [%] | Activity (Tobacco mosaic virus [9]) [%] | Activity (Tobacco mosaic virus [10]) [%] | Activity (Nicotiana tabacum [11]) [%] | Activity (Nicotiana tabacum [12]) [%] | inhibition of growth at 50 µg/mL (Rhizoctonia solani) [%] | inhibition at 100 µg/mL (Tobacco mosaic virus [13]) [%] | further results
Cc1ccc(N(C(=O)c2nnsc2C)C(C(=O)NC(C)C)c2ccccc2C)cc1Cl (stereo unspecified) | Non-toxic | 38 | 10 | 37 | 50 | 10 | 40 | 31 | 69 | 12 | 17 | 23 | 42 | 21 | 13 | 21 | 0 | 37 |  |  | inhibition of growth at 50 µg/mL (Botrytis cinerea): 76%; inhibition at 200 µg/mL (Tobacco mosaic virus [1]): 58%; inhibition of growth at 50 µg/mL (Fusarium oxysporum): 19%
Cc1ccc(N(C(=O)c2nnsc2C)C(C(=O)NC(C)C)c2ccc(O)cc2)cc1F (stereo unspecified) | Non-toxic | 76 | 0 | 0 | 72 | 0 | 0 | 0 | 4 | 35 | 0 | 51 | 55 | 0 | 71 | 28 | 7 | 36 | 0 | 26 | inhibition of growth at 50 µg/mL (Puccinia triticina): 0%
Cc1ccc(N(C(=O)c2nnsc2C)C(C(=O)NC2CCCCC2)c2cccc(Cl)c2)cc1F (stereo unspecified) | Non-toxic | 67 | 44 | 27 | 79 | 0 | 25 | 8 | 0 | 18 | 25 | 69 | 40 | 27 | 29 | 0 | 22 | 30 | 39 | 14 | inhibition of growth at 50 µg/mL (Puccinia triticina): 14%
Cc1ccc(NC(=O)c2snnc2C)cc1Cl [TIADINIL] | Non-toxic | 75 | 46 | 36 | 59 |  |  | 74 | 46 | 48 | 40 | 42 | 58 | 18 | 57 | 46 | 52 | 50 | 1 | 25 | inhibition of growth at 50 µg/mL (Botrytis cinerea): 67%; inhibition of growth at 50 µg/mL (Fusarium oxysporum): 48%
Cc1ccc(N(C(=O)c2nnsc2C)C(C(=O)NC2CCCCC2)c2ccc(F)cc2)cc1F (stereo unspecified) | Non-toxic | 17 | 25 | 0 | 79 | 14 | 0 | 0 | 87 | 44 | 0 | 69 | 52 | 9 | 6 | 20 | 41 | 41 | 2 | 24 | inhibition of growth at 50 µg/mL (Puccinia triticina): 0%
Cc1ccc(N(C(=O)c2nnsc2C)C(C(=O)NC(C)C)c2ccc([N+](=O)[O-])cc2)cc1F (stereo unspecified) | Non-toxic | 27 | 13 | 0 | 62 | 0 | 0 | 0 | 22 | 25 | 25 | 65 | 17 | 27 | 26 | 0 | 7 | 66 | 17 | 9 | inhibition of growth at 50 µg/mL (Puccinia triticina): 0%
Cc1ccc(N(C(=O)c2nnsc2C)C(C(=O)NC(C)C)c2ccccc2C(F)(F)F)cc1F (stereo unspecified) | Non-toxic | 44 | 44 | 27 | 65 | 36 | 13 | 0 | 15 | 71 | 13 | 67 | 44 | 9 | 5 | 32 | 60 | 30 | 17 | 57 | inhibition of growth at 50 µg/mL (Puccinia triticina): 0%
